Converted amounts (≈) assume the structure as drawn.
Key:
Assay type in all cases: functional
[1] = test system: Staphylococcus aureus; test: Antibacterial activity against methicillin-resistant Staphylococcus aureus 2 measured after overnight incubation by broth double-dilution method
Method in brief: (§1)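 MIC by broth double-dilution in liquid Mueller-Hinton medium. Values are reported in µg/mL.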

[2] = test system: Staphylococcus aureus; test: Antibacterial activity against methicillin-resistant Staphylococcus aureus NRS4 measured after overnight incubation by broth double-dilution method; method in brief: as §1
[3] = test system: Staphylococcus aureus; test: Antibacterial activity against methicillin-resistant Staphylococcus aureus BRS3 measured after overnight incubation by broth double-dilution method; method in brief: as §1
[4] = test system: Staphylococcus aureus; test: Antibacterial activity against methicillin-resistant Staphylococcus aureus USA100 measured after overnight incubation by broth double-dilution method; method in brief: as §1
[5] = test system: Staphylococcus aureus; test: Antibacterial activity against methicillin-resistant Staphylococcus aureus C19 measured after overnight incubation by broth double-dilution method; method in brief: as §1
[6] = test system: Staphylococcus aureus; test: Antibacterial activity against methicillin-sensitive Staphylococcus aureus ATCC 6538 measured after overnight incubation by broth double-dilution method; method in brief: as §1
[7] = test system: Staphylococcus aureus; test: Antibacterial activity against methicillin-resistant Staphylococcus aureus S22 measured after overnight incubation by broth double-dilution method; method in brief: as §1
[8] = test system: Mycolicibacterium smegmatis; test: Antibacterial activity against Mycobacterium smegmatis MC2-155 measured after overnight incubation by broth double-dilution method; settings: str. MC2 155; method in brief: as §1
[9] = test system: Staphylococcus aureus; test: Antibacterial activity against methicillin-resistant Staphylococcus aureus C1 measured after overnight incubation by broth double-dilution method; method in brief: as §1
[10] = test system: Staphylococcus aureus; test: Antibacterial activity against methicillin-resistant Staphylococcus aureus ATCC 33591 measured after overnight incubation by broth double-dilution method; method in brief: as §1
[11] = test system: Staphylococcus aureus; test: Antibacterial activity against methicillin-resistant Staphylococcus aureus USA300 measured after overnight incubation by broth double-dilution method; method in brief: as §1
[12] = test system: Staphylococcus aureus; test: Antibacterial activity against methicillin-resistant Staphylococcus aureus G14 measured after overnight incubation by broth double-dilution method; method in brief: as §1
[13] = test system: Listeria monocytogenes; test: Antibacterial activity against Listeria monocytogenes ATCC 19115 measured after overnight incubation by broth double-dilution method
Method in brief: (§2)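 MIC by broth double-dilution in Mueller-Hinton medium. Re-testing at the time-kill inoculum used 1×10^6 CFU/mL.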

[14] = test system: Staphylococcus aureus; test: Antibacterial activity against methicillin-resistant Staphylococcus aureus S17 measured after overnight incubation by broth double-dilution method; method in brief: as §1
[15] = test system: Staphylococcus aureus; test: Antibacterial activity against methicillin-resistant Staphylococcus aureus G12 measured after overnight incubation by broth double-dilution method; method in brief: as §1
[16] = test system: Staphylococcus aureus; test: Antibacterial activity against methicillin-sensitive Staphylococcus aureus ATCC 25923 measured after overnight incubation by broth double-dilution method; method in brief: as §1
[17] = test system: Enterococcus; test: Antibacterial activity against Vancomycin-resistant Enterococcus measured after overnight incubation by broth double-dilution method; method in brief: as §1
[18] = test system: Staphylococcus aureus; test: Antibacterial activity against methicillin-resistant Staphylococcus aureus USA600 measured after overnight incubation by broth double-dilution method; method in brief: as §1
[19] = test system: Enterococcus faecalis; test: Antibacterial activity against Enterococcus faecalis ATCC 49533 measured after overnight incubation by broth double-dilution method; method in brief: as §2
[20] = test system: Staphylococcus aureus; test: Antibacterial activity against methicillin-resistant Staphylococcus aureus NRS51 measured after overnight incubation by broth double-dilution method; method in brief: as §1
[21] = test system: Enterococcus faecalis; test: Antibacterial activity against Enterococcus faecalis ATCC 29212 measured after overnight incubation by broth double-dilution method; method in brief: as §2
[22] = test system: Staphylococcus aureus; test: Antibacterial activity against methicillin-resistant Staphylococcus aureus S14 measured after overnight incubation by broth double-dilution method; method in brief: as §1
[23] = test system: Staphylococcus aureus; test: Antibacterial activity against methicillin-resistant Staphylococcus aureus C7 measured after overnight incubation by broth double-dilution method; method in brief: as §1
[24] = test system: Staphylococcus aureus; test: Antibacterial activity against methicillin-resistant Staphylococcus aureus USA200 measured after overnight incubation by broth double-dilution method; method in brief: as §1
[25] = test system: Staphylococcus aureus; test: Antibacterial activity against methicillin-resistant Staphylococcus aureus C16 measured after overnight incubation by broth double-dilution method; method in brief: as §1
[26] = test system: Staphylococcus aureus; test: Antibacterial activity against methicillin-sensitive Staphylococcus aureus ATCC 29213 measured after overnight incubation by broth double-dilution method; method in brief: as §1
[27] = test system: Staphylococcus epidermidis; test: Antibacterial activity against Staphylococcus epidermidis ATCC 35984 measured after overnight incubation by broth double-dilution method; settings: RP62A; method in brief: as §2
[28] = test system: Staphylococcus aureus; test: Antibacterial activity against methicillin-resistant Staphylococcus aureus S24 measured after overnight incubation by broth double-dilution method; method in brief: as §1
[29] = test system: Staphylococcus aureus; test: Antibacterial activity against methicillin-resistant Staphylococcus aureus G1 measured after overnight incubation by broth double-dilution method; method in brief: as §1
[30] = test system: Staphylococcus aureus; test: Antibacterial activity against methicillin-resistant Staphylococcus aureus C14 measured after overnight incubation by broth double-dilution method; method in brief: as §1
[31] = test system: Staphylococcus aureus; test: Antibacterial activity against methicillin-resistant Staphylococcus aureus NRS77 measured after overnight incubation by broth double-dilution method; method in brief: as §1
[32] = test system: Staphylococcus aureus; test: Antibacterial activity against methicillin-resistant Staphylococcus aureus 1 measured after overnight incubation by broth double-dilution method; method in brief: as §1
[33] = test system: Staphylococcus aureus; test: Antibacterial activity against methicillin-resistant Staphylococcus aureus G6 measured after overnight incubation by broth double-dilution method; method in brief: as §1
[34] = test system: Enterococcus faecium; test: Antibacterial activity against Enterococcus faecium BM4105-RF measured after overnight incubation by broth double-dilution method; method in brief: as §1
[35] = test system: Staphylococcus aureus; test: Antibacterial activity against methicillin-resistant Staphylococcus aureus C2 measured after overnight incubation by broth double-dilution method; method in brief: as §1

SMILES | MIC [1] [µg/mL] | MIC [2] [µg/mL] | MIC [3] [µg/mL] | MIC [4] [µg/mL] | MIC [5] [µg/mL] | MIC [6] [µg/mL] | MIC [7] [µg/mL] | MIC [8] [µg/mL] | MIC [9] [µg/mL] | MIC [10] [µg/mL] | MIC [11] [µg/mL] | MIC [12] [µg/mL] | MIC [13] [µg/mL] | MIC [14] [µg/mL] | MIC [15] [µg/mL] | MIC [16] [µg/mL] | MIC [17] [µg/mL] | MIC [18] [µg/mL] | MIC [19] [µg/mL] | MIC [20] [µg/mL] | other results
Cc1cc(C)cc(-n2sc3ccccc3c2=O)c1 | 7.8 (≈ 30.5 µM) | 7.8 (≈ 30.5 µM) | 7.8 (≈ 30.5 µM) | 3.9 (≈ 15.3 µM) | 7.8 (≈ 30.5 µM) | 7.8 (≈ 30.5 µM) | 3.9 (≈ 15.3 µM) | 3.9 (≈ 15.3 µM) | 3.9 (≈ 15.3 µM) | 1 (≈ 3.92 µM) | 7.8 (≈ 30.5 µM) | 3.9 (≈ 15.3 µM) | 7.8 (≈ 30.5 µM) | 3.9 (≈ 15.3 µM) | 7.8 (≈ 30.5 µM) | 7.8 (≈ 30.5 µM) | 3.9 (≈ 15.3 µM) | 7.8 (≈ 30.5 µM) | 15.6 (≈ 61.1 µM) | 7.8 (≈ 30.5 µM) | MIC [21]: 15.6 µg/mL (≈ 61.1 µM); MIC [22]: ≤ 0.25 µg/mL; MIC [23]: 3.9 µg/mL (≈ 15.3 µM); MIC [24]: 7.8 µg/mL (≈ 30.5 µM); MIC [25]: 7.8 µg/mL (≈ 30.5 µM); MIC [26]: 3.9 µg/mL (≈ 15.3 µM); MIC [27]: 3.9 µg/mL (≈ 15.3 µM); MIC [28]: 7.8 µg/mL (≈ 30.5 µM); MIC [29]: 7.8 µg/mL (≈ 30.5 µM); MIC [30]: 15.6 µg/mL (≈ 61.1 µM); MIC [31]: 7.8 µg/mL (≈ 30.5 µM); MIC [32]: 7.8 µg/mL (≈ 30.5 µM); MIC [33]: 7.8 µg/mL (≈ 30.5 µM); MIC [34]: 15.6 µg/mL (≈ 61.1 µM); MIC [35]: 3.9 µg/mL (≈ 15.3 µM)
O=c1c2ccccc2sn1C1CCCCCC1 | 3.9 (≈ 15.8 µM) | 2 (≈ 8.09 µM) | 2 (≈ 8.09 µM) | 3.9 (≈ 15.8 µM) | 1 (≈ 4.04 µM) | 7.8 (≈ 31.5 µM) | 3.9 (≈ 15.8 µM) | 7.8 (≈ 31.5 µM) | 2 (≈ 8.09 µM) | 1 (≈ 4.04 µM) | 15.6 (≈ 63.1 µM) | 3.9 (≈ 15.8 µM) | 3.9 (≈ 15.8 µM) | 1 (≈ 4.04 µM) | 2 (≈ 8.09 µM) | 3.9 (≈ 15.8 µM) | 2 (≈ 8.09 µM) | 7.8 (≈ 31.5 µM) | > 125 | 3.9 (≈ 15.8 µM) | MIC [21]: > 125 µg/mL; MIC [22]: 0.5 µg/mL (≈ 2.02 µM); MIC [23]: 3.9 µg/mL (≈ 15.8 µM); MIC [24]: 7.8 µg/mL (≈ 31.5 µM); MIC [25]: 3.9 µg/mL (≈ 15.8 µM); MIC [26]: 3.9 µg/mL (≈ 15.8 µM); MIC [27]: 2 µg/mL (≈ 8.09 µM); MIC [28]: 3.9 µg/mL (≈ 15.8 µM); MIC [29]: 0.5 µg/mL (≈ 2.02 µM); MIC [30]: 2 µg/mL (≈ 8.09 µM); MIC [31]: 2 µg/mL (≈ 8.09 µM); MIC [32]: 2 µg/mL (≈ 8.09 µM); MIC [33]: 2 µg/mL (≈ 8.09 µM); MIC [34]: 7.8 µg/mL (≈ 31.5 µM); MIC [35]: 2 µg/mL (≈ 8.09 µM)

Source: ChEMBL document CHEMBL3864121, “Development of ebsulfur analogues as potent antibacterials against methicillin-resistant Staphylococcus aureus” (Bioorg Med Chem, 2016)
